Measurements published in ChEMBL document CHEMBL1154934, “Identification of piperazine-bisamide GHSR antagonists for the treatment of obesity” (Bioorg Med Chem Lett, 2010).

How the values were obtained:
[1] = molecular target: T1, Growth hormone secretagogue receptor type 1 (Homo sapiens, UniProt Q92847); assay: Agonist activity at human GHSR expressed in CHO cells assessed as increase in ghrelin-induced [3H]IP accumulation at 10 uM after 1 hr by scintillation counting relative to ghrelin; assay type: functional, cell-based
T1 sequence (Q92847 whole entry): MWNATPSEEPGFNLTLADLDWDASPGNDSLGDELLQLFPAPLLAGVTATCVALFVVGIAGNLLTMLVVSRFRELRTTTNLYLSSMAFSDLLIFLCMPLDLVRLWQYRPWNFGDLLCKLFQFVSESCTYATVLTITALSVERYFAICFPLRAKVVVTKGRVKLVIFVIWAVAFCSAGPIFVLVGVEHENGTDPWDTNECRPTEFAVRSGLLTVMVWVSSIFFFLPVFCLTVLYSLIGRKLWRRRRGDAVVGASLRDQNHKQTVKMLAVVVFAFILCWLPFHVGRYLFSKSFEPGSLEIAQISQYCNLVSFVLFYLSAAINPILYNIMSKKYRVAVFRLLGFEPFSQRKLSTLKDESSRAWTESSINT
Summary of the method: (§1)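 CHO cells stably expressing human or rat GHSR labelled 12 h with 3H-inositol (1 µCi/mL in DMEM), then exposed to ghrelin or compound at 37 °C for 1.0 h. Lysis with 20 mM formic acid, 4 °C, 4 h. Extract taken onto SPA beads, 12 h in the dark, then radioactivity counted. IP accumulation expressed as % of maximal ghrelin response at 10, 1.0 and 0.1 µM.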

[2] = molecular target: T2, Alpha-2A adrenergic receptor (Homo sapiens, UniProt P08913); assay: Inhibition of alpha2A adrenergic receptor
T2 sequence (P08913 whole entry): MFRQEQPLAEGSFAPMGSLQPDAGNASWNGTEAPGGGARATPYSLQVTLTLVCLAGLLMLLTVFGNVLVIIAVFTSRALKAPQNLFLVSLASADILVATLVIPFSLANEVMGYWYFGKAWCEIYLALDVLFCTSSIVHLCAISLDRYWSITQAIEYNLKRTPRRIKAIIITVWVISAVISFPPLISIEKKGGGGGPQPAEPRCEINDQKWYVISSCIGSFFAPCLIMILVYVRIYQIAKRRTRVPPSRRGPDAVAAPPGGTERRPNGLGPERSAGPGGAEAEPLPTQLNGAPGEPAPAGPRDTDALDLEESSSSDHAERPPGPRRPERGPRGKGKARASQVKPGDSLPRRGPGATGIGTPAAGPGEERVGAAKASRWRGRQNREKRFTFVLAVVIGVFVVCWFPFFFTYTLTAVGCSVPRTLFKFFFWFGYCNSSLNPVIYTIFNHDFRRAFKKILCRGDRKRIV

[3] = molecular target: Sodium-dependent dopamine transporter (Homo sapiens, UniProt Q01959); assay: Inhibition of DAT
[4] = molecular target: Growth hormone secretagogue receptor type 1 (Rattus norvegicus) (UniProt O08725); assay: Agonist activity at rat GHSR expressed in CHO cells assessed as increase in ghrelin-induced [3H]IP accumulation at 0.1 uM after 1 hr by scintillation counting relative to ghrelin; assay type: functional, cell-based; summary of the method: as §1
Chain of Growth hormone secretagogue receptor type 1 (Rattus norvegicus) (O08725 whole entry): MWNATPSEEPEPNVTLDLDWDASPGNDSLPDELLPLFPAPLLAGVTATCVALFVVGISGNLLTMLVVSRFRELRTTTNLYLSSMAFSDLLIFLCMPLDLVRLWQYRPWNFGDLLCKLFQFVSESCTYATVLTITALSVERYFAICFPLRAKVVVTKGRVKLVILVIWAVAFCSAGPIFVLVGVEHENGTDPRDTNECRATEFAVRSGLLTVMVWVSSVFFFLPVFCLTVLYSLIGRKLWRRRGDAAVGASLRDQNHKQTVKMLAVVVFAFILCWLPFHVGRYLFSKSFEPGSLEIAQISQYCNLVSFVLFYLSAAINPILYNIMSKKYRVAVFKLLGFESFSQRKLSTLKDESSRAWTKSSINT

[5] = molecular target: Growth hormone secretagogue receptor type 1 (Rattus norvegicus) (UniProt O08725); assay: Agonist activity at rat GHSR expressed in CHO cells assessed as increase in ghrelin-induced [3H]IP accumulation at 10 uM after 1 hr by scintillation counting relative to ghrelin; assay type: functional, cell-based; summary of the method: as §1
D(2) dopamine receptor = D(2) dopamine receptor (Homo sapiens, UniProt P14416); assay: Inhibition of dopamine D2 receptor
Chain of D(2) dopamine receptor (P14416 whole entry): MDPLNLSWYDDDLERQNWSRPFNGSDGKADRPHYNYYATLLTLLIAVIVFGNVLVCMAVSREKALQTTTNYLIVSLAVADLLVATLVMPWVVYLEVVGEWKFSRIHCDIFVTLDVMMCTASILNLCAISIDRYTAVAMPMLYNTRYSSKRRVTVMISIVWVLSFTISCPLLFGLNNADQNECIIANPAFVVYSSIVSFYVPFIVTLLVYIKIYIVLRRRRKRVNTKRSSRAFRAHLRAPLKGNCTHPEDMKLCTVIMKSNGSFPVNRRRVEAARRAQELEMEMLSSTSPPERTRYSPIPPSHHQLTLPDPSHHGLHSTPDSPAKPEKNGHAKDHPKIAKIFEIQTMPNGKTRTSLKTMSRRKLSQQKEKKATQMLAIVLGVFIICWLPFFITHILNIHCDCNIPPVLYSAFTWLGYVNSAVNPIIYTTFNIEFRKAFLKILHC

[6] = molecular target: Muscarinic acetylcholine receptor M3 (Homo sapiens, UniProt P20309); assay: Inhibition of muscarinic M3 receptor
Chain of Muscarinic acetylcholine receptor M3 (P20309 whole entry): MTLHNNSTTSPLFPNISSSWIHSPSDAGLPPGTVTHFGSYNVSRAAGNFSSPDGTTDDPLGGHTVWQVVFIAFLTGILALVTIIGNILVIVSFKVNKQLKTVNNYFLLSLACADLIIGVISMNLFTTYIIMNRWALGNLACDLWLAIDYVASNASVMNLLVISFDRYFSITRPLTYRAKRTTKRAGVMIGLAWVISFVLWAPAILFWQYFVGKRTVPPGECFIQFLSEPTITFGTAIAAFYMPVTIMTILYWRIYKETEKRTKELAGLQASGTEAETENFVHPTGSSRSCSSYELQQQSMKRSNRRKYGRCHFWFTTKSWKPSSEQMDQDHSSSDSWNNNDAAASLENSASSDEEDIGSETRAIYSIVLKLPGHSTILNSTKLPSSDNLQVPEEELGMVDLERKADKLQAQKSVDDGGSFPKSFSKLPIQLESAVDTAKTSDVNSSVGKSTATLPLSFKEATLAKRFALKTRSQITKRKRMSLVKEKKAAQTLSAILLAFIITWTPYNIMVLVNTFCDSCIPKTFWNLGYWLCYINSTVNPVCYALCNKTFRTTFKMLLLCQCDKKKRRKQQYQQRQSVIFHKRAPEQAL

[7] = molecular target: Sodium-dependent noradrenaline transporter (Homo sapiens, UniProt P23975); assay: Inhibition of NET
Chain of Sodium-dependent noradrenaline transporter (P23975 whole entry): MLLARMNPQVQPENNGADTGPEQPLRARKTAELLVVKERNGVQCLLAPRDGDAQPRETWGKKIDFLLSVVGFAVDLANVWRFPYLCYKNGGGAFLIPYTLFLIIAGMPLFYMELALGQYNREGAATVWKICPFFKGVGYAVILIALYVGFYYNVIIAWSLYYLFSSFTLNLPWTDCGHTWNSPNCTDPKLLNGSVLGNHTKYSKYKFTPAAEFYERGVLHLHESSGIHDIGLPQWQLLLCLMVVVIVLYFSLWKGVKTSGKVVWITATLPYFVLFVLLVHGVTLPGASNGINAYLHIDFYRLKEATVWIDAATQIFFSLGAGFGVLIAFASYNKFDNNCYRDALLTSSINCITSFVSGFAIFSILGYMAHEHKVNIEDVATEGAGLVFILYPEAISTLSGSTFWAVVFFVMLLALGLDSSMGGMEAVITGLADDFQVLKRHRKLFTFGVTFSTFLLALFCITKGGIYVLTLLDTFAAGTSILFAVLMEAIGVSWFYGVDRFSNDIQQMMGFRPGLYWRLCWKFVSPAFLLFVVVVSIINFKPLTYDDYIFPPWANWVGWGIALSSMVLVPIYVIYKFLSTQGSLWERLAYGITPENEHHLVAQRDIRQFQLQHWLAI

D(3) dopamine receptor = D(3) dopamine receptor (Homo sapiens, UniProt P35462); assay: Inhibition of dopamine D3 receptor
Chain of D(3) dopamine receptor (P35462 whole entry): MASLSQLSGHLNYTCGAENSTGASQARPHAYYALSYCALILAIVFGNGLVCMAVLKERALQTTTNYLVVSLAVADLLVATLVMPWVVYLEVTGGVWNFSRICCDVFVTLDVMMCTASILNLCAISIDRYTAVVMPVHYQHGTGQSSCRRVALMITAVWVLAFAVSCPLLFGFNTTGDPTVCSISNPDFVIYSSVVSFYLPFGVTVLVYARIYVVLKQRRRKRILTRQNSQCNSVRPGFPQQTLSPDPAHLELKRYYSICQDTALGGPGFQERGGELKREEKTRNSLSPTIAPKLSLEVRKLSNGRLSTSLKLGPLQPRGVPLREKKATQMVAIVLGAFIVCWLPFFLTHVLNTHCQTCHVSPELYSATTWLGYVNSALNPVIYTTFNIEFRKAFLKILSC

[8] = molecular target: Kappa-type opioid receptor (Homo sapiens, UniProt P41145); assay: Inhibition of kappa opioid receptor
Chain of Kappa-type opioid receptor (P41145 whole entry): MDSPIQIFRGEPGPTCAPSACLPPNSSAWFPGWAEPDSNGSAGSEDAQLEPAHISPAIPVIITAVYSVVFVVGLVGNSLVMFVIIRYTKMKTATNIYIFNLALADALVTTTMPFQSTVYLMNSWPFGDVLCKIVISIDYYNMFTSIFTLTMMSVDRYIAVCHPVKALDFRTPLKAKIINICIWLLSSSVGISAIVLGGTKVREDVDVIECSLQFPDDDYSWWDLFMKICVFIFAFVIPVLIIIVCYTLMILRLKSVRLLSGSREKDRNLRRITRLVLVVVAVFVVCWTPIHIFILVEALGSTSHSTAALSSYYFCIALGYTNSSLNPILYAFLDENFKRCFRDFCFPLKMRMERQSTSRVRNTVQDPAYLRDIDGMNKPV

Mu-type opioid receptor = Mu-type opioid receptor (Homo sapiens, UniProt P35372); assay: Inhibition of mu opioid receptor
[9] = molecular target: T1, Growth hormone secretagogue receptor type 1; assay: Antagonist activity at human GHSR expressed in CHOK1 cells assessed as inhibition of ghrelin-induced intracellular calcium flux by aequorin flash luminescence assay; assay type: functional, cell-based, CHO-K1
Summary of the method: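 Aequorin flash luminescence in CHO-K1 cells stably co-expressing human ghrelin receptor and aequorin. […] IC50 values are means of three determinations.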

[10] = molecular target: T3, 5-hydroxytryptamine receptor 2C (Homo sapiens, UniProt P28335); assay: Inhibition of 5HT2C (receptor)
T3 sequence (P28335 whole entry): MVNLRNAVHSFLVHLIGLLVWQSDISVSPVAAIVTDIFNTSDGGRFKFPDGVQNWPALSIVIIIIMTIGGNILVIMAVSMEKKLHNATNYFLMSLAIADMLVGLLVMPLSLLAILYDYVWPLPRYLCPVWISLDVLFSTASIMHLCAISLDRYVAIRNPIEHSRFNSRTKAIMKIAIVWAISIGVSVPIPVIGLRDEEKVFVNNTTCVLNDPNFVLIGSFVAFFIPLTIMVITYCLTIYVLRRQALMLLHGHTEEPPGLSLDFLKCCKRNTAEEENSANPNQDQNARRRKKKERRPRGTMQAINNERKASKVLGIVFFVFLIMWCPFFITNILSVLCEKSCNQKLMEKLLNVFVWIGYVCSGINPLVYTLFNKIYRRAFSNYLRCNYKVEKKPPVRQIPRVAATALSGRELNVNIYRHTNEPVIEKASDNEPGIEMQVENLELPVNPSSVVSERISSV

[11] = molecular target: Sodium-dependent serotonin transporter (Homo sapiens, UniProt P31645); assay: Inhibition of SERT
Chain of Sodium-dependent serotonin transporter (P31645 whole entry): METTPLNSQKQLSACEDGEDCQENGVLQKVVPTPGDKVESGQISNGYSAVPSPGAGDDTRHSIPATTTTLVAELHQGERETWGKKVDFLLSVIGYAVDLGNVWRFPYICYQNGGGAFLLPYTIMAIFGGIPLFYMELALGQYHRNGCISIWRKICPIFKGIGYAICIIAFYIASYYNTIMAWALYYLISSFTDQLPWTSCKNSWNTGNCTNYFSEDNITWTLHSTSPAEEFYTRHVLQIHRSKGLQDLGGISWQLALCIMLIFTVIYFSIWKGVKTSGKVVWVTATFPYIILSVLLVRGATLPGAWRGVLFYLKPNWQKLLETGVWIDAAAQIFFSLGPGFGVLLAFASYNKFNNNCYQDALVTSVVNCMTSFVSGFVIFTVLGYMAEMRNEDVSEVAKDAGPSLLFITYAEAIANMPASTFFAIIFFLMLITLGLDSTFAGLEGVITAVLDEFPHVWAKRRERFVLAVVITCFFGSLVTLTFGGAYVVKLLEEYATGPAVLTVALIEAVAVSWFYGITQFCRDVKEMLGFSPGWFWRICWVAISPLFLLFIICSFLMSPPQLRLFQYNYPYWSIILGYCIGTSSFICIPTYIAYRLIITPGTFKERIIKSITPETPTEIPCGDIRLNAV

[12] = molecular target: 5-hydroxytryptamine receptor 2A (Homo sapiens, UniProt P28223); assay: Inhibition of 5HT2A (receptor)
Chain of 5-hydroxytryptamine receptor 2A (P28223 whole entry): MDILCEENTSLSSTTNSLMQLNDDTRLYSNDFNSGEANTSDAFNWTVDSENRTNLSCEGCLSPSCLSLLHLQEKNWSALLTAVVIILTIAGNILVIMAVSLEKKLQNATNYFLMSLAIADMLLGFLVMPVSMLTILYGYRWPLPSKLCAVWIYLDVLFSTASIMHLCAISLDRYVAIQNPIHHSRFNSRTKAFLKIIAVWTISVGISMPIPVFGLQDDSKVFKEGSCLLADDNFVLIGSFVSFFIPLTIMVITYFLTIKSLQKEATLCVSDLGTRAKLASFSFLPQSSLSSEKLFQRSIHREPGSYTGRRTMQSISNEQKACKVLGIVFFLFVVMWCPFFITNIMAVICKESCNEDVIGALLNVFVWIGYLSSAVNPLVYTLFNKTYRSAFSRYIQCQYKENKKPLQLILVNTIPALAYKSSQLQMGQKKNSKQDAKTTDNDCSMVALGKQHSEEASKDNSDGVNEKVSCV

[13] = molecular target: Growth hormone secretagogue receptor type 1 (Rattus norvegicus) (UniProt O08725); assay: Agonist activity at rat GHSR expressed in CHO cells assessed as increase in ghrelin-induced [3H]IP accumulation at 1 uM after 1 hr by scintillation counting relative to ghrelin; assay type: functional, cell-based; summary of the method: as §1
Histamine H2 receptor = Histamine H2 receptor (Homo sapiens, UniProt P25021); assay: Inhibition of histamine H2 receptor
Chain of Histamine H2 receptor (P25021 whole entry): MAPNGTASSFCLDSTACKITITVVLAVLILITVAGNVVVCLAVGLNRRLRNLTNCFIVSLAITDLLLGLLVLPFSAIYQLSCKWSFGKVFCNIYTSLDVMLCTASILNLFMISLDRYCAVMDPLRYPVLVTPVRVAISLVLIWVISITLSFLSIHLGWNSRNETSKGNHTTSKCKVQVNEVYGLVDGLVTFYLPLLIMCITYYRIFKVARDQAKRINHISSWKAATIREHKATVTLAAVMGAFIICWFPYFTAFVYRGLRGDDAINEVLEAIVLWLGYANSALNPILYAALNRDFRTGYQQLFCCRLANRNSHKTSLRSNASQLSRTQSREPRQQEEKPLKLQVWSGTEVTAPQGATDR

[14] = molecular target: Growth hormone secretagogue receptor type 1 (Rattus norvegicus) (UniProt O08725); assay: (§2) Inhibition of rat GHSR expressed in CHOK1 cells assessed as inhibition of ghrelin-induced intracellular calcium flux by aequorin flash luminescence assay; assay type: functional, cell-based; settings: CHO-K1
[15] = Induction of growth hormone release from Sprague-Dawley rat pituitary cells at 1 uM after 20 mins by RIA assay relative to ghrelin; assay type: functional, Pituitary gland cell
Summary of the method: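 Pituitary cells from 6–8-week-old male SD rats plated on poly-D-lysine and cultured 3 days at 37 °C. Washed with DMEM assay buffer (20 mM Hepes, 0.3% BSA) and held 5 min at 37 °C. Treated with rat ghrelin or compound for 20 min, then GH release measured as % of maximal ghrelin response. Means of three determinations.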

[16] = molecular target: Growth hormone secretagogue receptor type 1 (Rattus norvegicus, UniProt O08725); assay: as §2; assay type: functional, cell-based, CHO-K1
Chain of Growth hormone secretagogue receptor type 1 (Rattus norvegicus, UniProt O08725) (O08725 whole entry): as the sequence (O08725 whole entry) above

[17] = Inhibition of cytochrome P450; assay type: ADME
[18] = Oral bioavailability in rat at 0.5 mg/kg; assay type: ADME, organism-based; settings: in vivo
Summary of the method: (§3)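 Rats dosed iv at 2.0 mg/kg for clearance, MRT and Vdss. Oral dosing at 0.5 mg/kg for bioavailability (F).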

[19] = molecular target: T1, Growth hormone secretagogue receptor type 1; assay: Agonist activity at human GHSR expressed in CHO cells assessed as increase in ghrelin-induced [3H]IP accumulation at 0.1 uM after 1 hr by scintillation counting relative to ghrelin; assay type: functional, cell-based; summary of the method: as §1
[20] = molecular target: T1, Growth hormone secretagogue receptor type 1; assay: Agonist activity at human GHSR expressed in CHO cells assessed as increase in ghrelin-induced [3H]IP accumulation at 1 uM after 1 hr by scintillation counting relative to ghrelin; assay type: functional, cell-based; summary of the method: as §1
[21] = molecular target: Voltage-gated inwardly rectifying potassium channel KCNH2 (Homo sapiens, UniProt Q12809); assay: Inhibition of human ERG
[22] = Clearance in rat at 2 mg/kg, iv; assay type: ADME, organism-based; set-up: dose 2 mg/kg, route intravenous; settings: in vivo; summary of the method: as §3
[23] = Volume of distribution at steady state in rat at 2 mg/kg, iv; assay type: ADME, organism-based; set-up: dose 2 mg/kg, route intravenous; settings: in vivo, read-out: Vdss
[24] = Mean residence time in rat at 2 mg/kg, iv; assay type: ADME, organism-based; set-up: dose 2 mg/kg, route intravenous; settings: in vivo; summary of the method: as §3
[25] = Ratio of brain AUC to plasma AUC in FVB mouse; assay type: ADME, cell-free; settings: brain and plasma
[26] = Fraction unbound in mouse plasma; assay type: ADME, cell-free
[27] = Ratio of brain AUC to plasma AUC in mdr1a knockout mouse; assay type: ADME, cell-free; settings: brain and plasma
[28] = Mean residence time in mouse at 0.5 mg/kg, iv; assay type: ADME, organism-based; set-up: dose 0.5 mg/kg, route intravenous; settings: in vivo
Summary of the method: (§4)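 Mice dosed intravenously at 0.5 mg/kg. Clearance, MRT and Vdss derived from plasma pharmacokinetics.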

[29] = Clearance in mouse at 0.5 mg/kg, iv; assay type: ADME, organism-based; set-up: dose 0.5 mg/kg, route intravenous; settings: in vivo; summary of the method: as §4
[30] = Metabolic stability in human liver microsomes assessed as compound remaining at 1 uM after 30 mins; assay type: ADME, Microsome; settings: read-out: Stability
Summary of the method: (§5)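 Compound incubated at 1.0 µM initial concentration with rat or human liver microsomes for 30 min. Percentage of compound remaining determined.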

[31] = Inhibition of rat ghrelin-stimulated growth hormone release from Sprague-Dawley rat pituitary cells pretreated for 10 mins before rat ghrelin challenge measured after 20 mins by RIA assay; assay type: functional, cell-based; settings: Pituitary gland cell
Summary of the method: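 Primary pituitary cells from 6–8-week-old male SD rats cultured 3 days at 37 °C, then washed in DMEM/20 mM Hepes/0.3% BSA buffer. Compound pretreatment for 10 min, then co-incubation with rat ghrelin (0.2 µM) plus compound for another 20 min. GH release measured and IC50 derived. Means of three determinations.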

[32] = Fraction unbound in rat plasma; assay type: ADME, cell-free
[33] = Volume of distribution at steady state in mouse at 0.5 mg/kg, iv; assay type: ADME, organism-based; set-up: dose 0.5 mg/kg, route intravenous; settings: in vivo, read-out: Vdss; summary of the method: as §4
MDCK = assay: Ratio of apparent permeability from basolateral to apical over apical to basolateral side of MDCK cells expressing human MDR1; settings: dog
[34] = Metabolic stability in rat liver microsomes assessed as compound remaining at 1 uM after 30 mins; assay type: ADME, Microsome; settings: read-out: Stability; summary of the method: as §5

Row | Activity [1] [%] | Ki [2] [µM] | Ki [3] [µM] | Activity [5] [%] | Ki (D(2) dopamine receptor) [µM] | Ki [6] [µM] | Ki [7] [µM] | Ki (D(3) dopamine receptor) [µM] | Ki [8] [µM] | Ki (Mu-type opioid receptor) [µM] | IC50 [9] [µM] | Ki [10] [µM] | Ki [11] [µM] | Ki [12] [µM] | Ki (Histamine H2 receptor) [µM] | IC50 [14] [µM] | SMILES | Activity [15] [%] | further results
1 | 18 | > 10 | > 10 | 14 | > 10 | > 10 | > 10 | > 10 | > 10 | > 10 | 0.1 | > 10 | > 10 | > 10 | > 10 | – | O=C(c1ccc(-c2ccccc2)cc1)N1CCN(C(=O)c2ccc3cc[nH]c3c2)CC1 | – | Activity [4]: 24%; Activity [13]: 14%
2 | – | – | – | -2 | – | – | – | – | – | – | 0.031 | – | – | – | – | 0.049 | C[C@H]1CN(C(=O)c2ccc(-c3ccncc3F)cc2)CCN1C(=O)c1ccc2cc[nH]c2c1 | – | –
3 | 33 | > 10 | > 10 | 33 | > 10 | > 10 | > 10 | > 10 | > 10 | > 10 | 0.0091 | > 10 | > 10 | > 10 | > 10 | – | C[C@H]1CN(C(=O)c2ccc(-c3ccccc3F)cc2)CCN1C(=O)c1ccc2cc[nH]c2c1 | 24 | IC50 [16]: 0.002 µM; IC50 [17]: > 10 µM; Activity [4]: 41%; bioavailability [18]: 17%; Activity [19]: 21%; Activity [20]: 31%; IC50 [21]: > 10 µM; clearance [22]: 35 mL/min/kg; Vd [23]: 3.7 L/kg; MRT [24]: 1.9 h; Activity [13]: 42%; Kp [25]: 0.26
4 | 24 | > 10 | > 10 | 28 | > 10 | > 10 | > 10 | > 10 | > 10 | > 10 | 0.0041 | > 10 | > 10 | > 10 | > 10 | – | C[C@H]1CN(C(=O)c2ccc(-c3ccccc3C(F)(F)F)cc2)CCN1C(=O)c1ccc2cc[nH]c2c1 | 21 | –
5 | – | – | – | -16 | – | – | – | – | – | – | 0.0122 | – | – | – | – | 0.0103 | C[C@H]1CN(C(=O)c2ccc(-c3ccncc3)c(F)c2)CCN1C(=O)c1ccc2cc[nH]c2c1 | – | fraction unbound [26]: 0.04; Kp [27]: 2.3; MRT [28]: 0.7 h; clearance [29]: 32.7 mL/min/kg; remaining at 0.5 h, 1 µM [30]: 87%; IC50 [31]: 0.093 µM; fraction unbound [32]: 0.04; Vd [33]: 1.4 L/kg; Ratio (MDCK): 1.7; remaining at 0.5 h, 1 µM [34]: 78%; Kp [25]: 0.16
6 | – | – | – | -1 | – | – | – | – | – | – | 0.042 | – | – | – | – | 0.045 | C[C@H]1CN(C(=O)c2ccc(-c3ccncc3F)c(F)c2)CCN1C(=O)c1ccc2cc[nH]c2c1 | – | –
7 | 32 | > 10 | > 10 | 31 | > 10 | > 10 | > 10 | > 10 | > 10 | > 10 | 0.0029 | > 10 | > 10 | > 10 | > 10 | – | Cc1ccccc1-c1ccc(C(=O)N2CCN(C(=O)c3ccc4cc[nH]c4c3)[C@@H](C)C2)cc1 | 18 | –
8 | 45 | > 10 | > 10 | 46 | > 10 | > 10 | > 10 | > 10 | > 10 | > 10 | 0.012 | > 10 | > 10 | > 10 | > 10 | – | COc1cccc(-c2ccc(C(=O)N3CCN(C(=O)c4ccc5cc[nH]c5c4)[C@@H](C)C3)cc2)c1 | 40 | –
